Measured values taken from paper PMC8650835 (International Journal of Nanomedicine, 2021).
Converted amounts (≈) assume the structure as drawn.

Key:
[1] = In vivo safety: body weight, H&E histology, blood biochemistry; design: species or system BALB/c nude mice; details: 10 mg·kg^−1 i.v.
Outline: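 MCF-7 xenografts in BALB/c nude mice: 1×10^6 cells s.c. (alar region), randomised at 100–200 mm3 (n = 6/group). Untreated normal group also included. Body weight recorded every 2 days for 16 days. Day 16: serum ALT, AST, BUN, CRE measured; organs formalin-fixed, paraffin-embedded and H&E-stained.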

[2] = Aqueous solubility in PBS; assay type: physicochemical; details: pH = 7.4
[3] = in PBS; cited from earlier work
[4] = free CPT; cited from earlier work

| Compound | body weights compared to PBS ([1]; MCF-7 tumor-bearing nude mice, p < 0.05) | creatinine (CRE) level compared with the normal group ([1]; day 16, p < 0.001, n = 6) | blood urea nitrogen (BUN) level compared with the normal group ([1]; day 16, p < 0.05, n = 6) | H&E staining of kidney ([1]; characteristic of acute kidney injury) | aqueous solubility [2] | CPT lactone form remained at equilibrium [3] | half-life of lactone ring hydrolysis [3] | blood circulation half-life (t1/2) [4] |
| --- | --- | --- | --- | --- | --- | --- | --- | --- |
| CCc1c2c(nc3ccc(OC(=O)N4CCC(N5CCCCC5)CC4)cc13)-c1cc3c(c(=O)n1C2)COC(=O)[C@]3(O)CC [IR, irinotecan] | reduced observably | increased obviously | increased obviously | obvious interstitial inflammatory cell infiltration | – | – | – | – |
| CC[C@@]1(O)C(=O)OCc2c1cc1n(c2=O)Cc2cc3ccccc3nc2-1 [CPT, camptothecin] | – | – | – | – | 3 µg/mL (≈ 8.61 µM) | 17% | 24 min | 9.9 ± 8.04 min |
